Laboratory results from ChEMBL document CHEMBL4371059 (J Med Chem, 2019).
pKi: −log10 of the molar value. Calls of active or inactive are those of the source. No cut-off for these calls is given here.

Columns and labels:
[1] = molecular target: T1, Sigma intracellular receptor 2 (Rattus norvegicus) (UniProt Q5U3Y7); assay: Displacement of [3H]DTG from sigma2 receptor in rat liver membranes at 1 uM after 120 mins by scintillation counting method relative to control; type: cell membranes
T1 sequence (whole entry): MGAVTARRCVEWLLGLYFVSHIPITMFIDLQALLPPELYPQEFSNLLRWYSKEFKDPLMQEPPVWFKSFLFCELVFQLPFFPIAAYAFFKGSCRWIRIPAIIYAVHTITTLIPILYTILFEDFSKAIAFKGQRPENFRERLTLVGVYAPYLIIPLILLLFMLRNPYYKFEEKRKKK

Mus musculus [2] = assay: (§1) Anti-inflammatory activity against C57BL/6 mouse model of MOG-induced autoimmune encephalomyelitis assessed as reduction in immune cell infiltration in to lumbar spinal cord at 100 uL of 20 uM solution administered ip starting from day 1 post immunization and measured 9 to 16 days post Mycobacterium tuberculosis H37Ra/MOG immunization by hematoxylin and eosin staining based microscopic method; type: functional, organism-based
How it was run: (§2)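 C57BL/6 wild-type mice, 8–12 weeks old, were kept under SPF conditions and immunized with MOG peptide. From day 1 after immunization they received a daily ip injection of 100 µl of a 20 µM solution; controls received PBS. Clinical signs were checked daily. Tissues were taken at disease peak, days 12–15 after immunization.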

Dendritic cell [3] = assay: Anti-inflammatory activity in PMA/ionomycin-stimulated human PBMC-derived dendritic cells assessed as reduction in IFNgamma production at 5 ug/ml treated for 48 hrs starting from 12 hrs post PMA/ionomycin stimulation by flow cytometry; type: functional, cell-based
How it was run: (§3)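 PBMC were prepared from heparinized blood of healthy donors by Ficoll gradient, and DC or T cells were negatively enriched with magnetic kits. Cells were activated 12 h with PMA (5 ng/ml) plus ionomycin (500 ng/ml), then cultured 48 h with compound or PBS. Flow cytometry was gated on HLA-DR⁺CD11c⁺ for DC and CD3⁺ for T cells, with intracellular IFN-γ; n=3 donors.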

T-cell [4] = assay: Anti-inflammatory activity in PMA/ionomycin-stimulated human PBMC-derived T cells assessed as reduction in IFNgamma production at 5 ug/ml treated for 48 hrs starting from 12 hrs post PMA/ionomycin stimulation by flow cytometry; type: functional, cell-based; how it was run: as §3
Mus musculus [5] = assay: (§4) Anti-inflammatory activity against C57BL/6 mouse model of MOG-induced autoimmune encephalomyelitis assessed as CD45-positive leukocytes at 100 uL of 20 uM solution administered ip starting from day 1 post immunization and measured 9 to 16 days post Mycobacterium tuberculosis H37Ra/MOG immunization by flow cytometry (reference value: 4.4%); type: functional; how it was run: as §2
Mus musculus [6] = assay: as §4, with “inhibition of development of clinical symptoms” for “CD45-positive leukocytes”, “immunization” for “immunization by flow cytometry (reference value: 4.4%)”; type: functional, organism-based; how it was run: as §2
T-cell [7] = assay: Inhibition of PMA/ionomycin-stimulated C57BL/6 mouse T cells activation assessed as CD69-positive cells at 5 ug/ml treated for 48 hrs starting from 12 hrs post PMA/ionomycin stimulation by flow cytometry (reference value: 37.2%); type: functional; parameters: scale not given: the % may be the effect or the level left
T-cell [8] = assay: Inhibition of PMA/ionomycin-stimulated C57BL/6 mouse T cells activation assessed as CD44-positive cells at 5 ug/ml treated for 48 hrs starting from 12 hrs post PMA/ionomycin stimulation by flow cytometry (reference value: 9.6%); type: functional; parameters: scale not given: the % may be the effect or the level left
Mus musculus [9] = assay: as §1, with “in TH17” for “in immune”, “cell population” for “cell infiltration”, “in” for “in to”, “by immunofluorescence” for “by hematoxylin and eosin staining based”; type: functional, organism-based; how it was run: as §2
Mus musculus [10] = assay: as §1, with “inflammatory foci” for “immune cell infiltration”, “in” for “in to”; type: functional, organism-based; how it was run: as §2
Dendritic cell [11] = assay: Immunomodulatory activity in PMA/ionomycin-stimulated human PBMC-derived dendritic cells assessed as increase in IL-10 production at 5 ug/ml treated for 48 hrs starting from 12 hrs post PMA/ionomycin stimulation; type: functional, cell-based
How it was run: (§5)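 Human PBMC-derived cells from healthy donors were activated with PMA (5 ng/ml) plus ionomycin (500 ng/ml), then cultured with compound or PBS. Cytokines were quantified in the culture supernatants; n=3 donors.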

T-cell [12] = assay: Immunomodulatory activity in PMA/ionomycin-stimulated human PBMC-derived T cells assessed as increase in IL-10 production at 5 ug/ml treated for 48 hrs starting from 12 hrs post PMA/ionomycin stimulation; type: functional, cell-based; how it was run: as §5
T-cell [13] = assay: Anti-inflammatory activity in PMA/ionomycin-stimulated C57BL/6 mouse T cells assessed as reduction in IFNgamma production at 5 ug/ml treated for 48 hrs starting from 12 hrs post PMA/ionomycin stimulation by flow cytometry; type: functional, cell-based
How it was run: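 Total T cells were isolated from wild-type mouse lymph nodes with a Pan T cell kit. Cells were activated 12 h with PMA (5 ng/ml) plus ionomycin (500 ng/ml), then cultured 48 h with compound or PBS. Analysis was by flow cytometry gated on CD3, with intracellular IFN-γ after permeabilization; n=5 mice.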

Dendritic cell [14] = assay: Immunomodulatory activity in PMA/ionomycin-stimulated C57BL/6 mouse bone marrow derived dendritic cells assessed as increase in IL-10 production at 5 ug/ml treated for 48 hrs starting from 12 hrs post PMA/ionomycin stimulation; type: functional, cell-based
Dendritic cell [15] = assay: Anti-inflammatory activity in PMA/ionomycin-stimulated C57BL/6 mouse bone marrow derived dendritic cells assessed as reduction in IFNgamma production at 5 ug/ml treated for 48 hrs starting from 12 hrs post PMA/ionomycin stimulation by flow cytometry; type: functional, cell-based
How it was run: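 Bone marrow from tibias and femurs was cultured 9 days with GM-CSF (150 U/ml) and IL-4 (75 U/ml). From day 7 to day 9, cells were stimulated with PMA (5 ng/ml) plus ionomycin (500 ng/ml) with or without compound. On day 9, cells were gated on MHC-II⁺CD11c⁺ and stained for intracellular IFN-γ; n=5 mice.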

T-cell [16] = assay: Immunomodulatory activity in PMA/ionomycin-stimulated C57BL/6 mouse T cells assessed as increase in IL-10 production at 5 ug/ml treated for 48 hrs starting from 12 hrs post PMA/ionomycin stimulation; type: functional, cell-based
How it was run: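 Mouse lymph-node T cells were activated 12 h with PMA (5 ng/ml) plus ionomycin (500 ng/ml), then cultured 48 h with compound or PBS. Secreted cytokines were measured in the culture supernatants; n=5 mice per group.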

[17] = molecular target: T2, Sigma intracellular receptor 2 (Rattus norvegicus, UniProt Q5U3Y7); assay: Displacement of [3H]DTG from sigma2 receptor in rat liver membranes after 120 mins by scintillation counting method; type: cell membranes
T2 sequence (Q5U3Y7 whole entry): T1 sequence (whole entry)

CN1CCN(C(=O)Cc2ccc(Cl)c(Cl)c2)[C@H]2[C@@H]1CCC[C@@H]2N1CCCC1
inhibition [1]: 4%

O=C(Cc1ccc(Cl)c(Cl)c1)N1CCN[C@H]2CCC[C@H](N3CCCC3)[C@H]21 (racemic)
Activity (Mus musculus [2]): Active | Activity (Dendritic cell [3]): inactive | Activity (T-cell [4]): inactive | Activity (Mus musculus [5]): 0.5% | inhibition (Mus musculus [6]): Active | Activity (T-cell [7]): 25.6% | inhibition [1]: 5% | Activity (T-cell [8]): 7.6% | Activity (Mus musculus [9]): Active | Activity (Mus musculus [10]): Active

O=C(Cc1ccc(Cl)c(Cl)c1)N1CCN(Cc2cn(CCF)nn2)[C@H]2CCC[C@H](N3CCCC3)[C@H]21 (racemic)
Activity (Dendritic cell [11]): Active | Activity (Mus musculus [2]): Active | Activity (Dendritic cell [3]): Active | Activity (T-cell [12]): Active | Activity (T-cell [13]): Active | Activity (T-cell [4]): Active | Activity (Mus musculus [5]): 0.2% | Activity (Dendritic cell [14]): Active | inhibition (Mus musculus [6]): Active | Activity (Dendritic cell [15]): Active | Activity (T-cell [7]): 14.8% | inhibition [1]: 0% | Activity (T-cell [16]): Active | Activity (T-cell [8]): 10.4% | Activity (Mus musculus [9]): Active | Activity (Mus musculus [10]): Active

CCCCN1CCN(C(=O)Cc2ccc(Cl)c(Cl)c2)[C@@H]2[C@@H](N3CCCC3)CCC[C@@H]21 (racemic)
pKi [17]: 5.89

CCCN1CCN(C(=O)Cc2ccc(Cl)c(Cl)c2)[C@@H]2[C@@H](N3CCCC3)CCC[C@@H]21 (racemic)
pKi [17]: 5.62

CC(C)(C)OC(=O)N1CCN(C(=O)Cc2ccc(Cl)c(Cl)c2)[C@@H]2[C@@H](N3CCCC3)CCC[C@@H]21 (racemic)
inhibition [1]: 16%

COC(=O)N1CCN(C(=O)Cc2ccc(Cl)c(Cl)c2)[C@@H]2[C@@H](N3CCCC3)CCC[C@@H]21 (racemic)
inhibition [1]: 8%

O=C(Cc1ccc(Cl)c(Cl)c1)N1CCN(CCCCF)[C@H]2CCC[C@H](N3CCCC3)[C@H]21 (racemic)
inhibition [1]: 8%

O=C(Cc1ccc(Cl)c(Cl)c1)N1CCN(CCF)[C@H]2CCC[C@H](N3CCCC3)[C@H]21 (racemic)
inhibition [1]: 3%

O=C(Cc1ccc(Cl)c(Cl)c1)N1CCN(Cc2ccc(F)cc2)[C@H]2CCC[C@H](N3CCCC3)[C@H]21 (racemic)
inhibition [1]: 0%

CCN1CCN(C(=O)Cc2ccc(Cl)c(Cl)c2)[C@H]2[C@@H]1CCC[C@@H]2N1CCCC1 (relative stereo)
inhibition [1]: 16%

O=C(Cc1ccc(Cl)c(Cl)c1)N1CCN(C(=O)COCCF)[C@H]2CCC[C@H](N3CCCC3)[C@H]21 (relative stereo)
inhibition [1]: 0%
